Source: ChEMBL document CHEMBL1122238, “Synthesis of analogues of pepstatin. Effect of structure in subsites P1', P2', and P2 on inhibition of porcine pepsin” (J Med Chem, 1983)
Non-standard residues stand in square brackets, D forms with d. Residues, ends and D or L forms follow the SMILES beside them. *: point of attachment. Sta = CC(C)C[C@H](N)[C@@H](O)CC(=O)O; Isovaleryl = CC(C)CC(=O)*

Each compound was assayed against T1, Pepsin A (Sus scrofa, UniProt P00791) (assay: Tested for time dependent inhibition constant against porcine pepsin).
Procedure, shortened: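 Porcine pepsin with synthetic heptapeptide substrate Phe-Gly-His-Phe(NO2)-Phe-Ala-Phe-OMe (Km 4.0 × 10^-5 M), followed spectrophotometrically. Enzyme preincubated with inhibitor for 10 min, and the reaction started by adding substrate. Velocities taken at apparent steady state. Inhibitor solutions generally contained 1% methanol v/v, and 10% for poorly soluble ones. IC50 converted to Ki by the Cha equation, correcting for total enzyme and S/Km.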

T1 sequence (P00791 whole entry): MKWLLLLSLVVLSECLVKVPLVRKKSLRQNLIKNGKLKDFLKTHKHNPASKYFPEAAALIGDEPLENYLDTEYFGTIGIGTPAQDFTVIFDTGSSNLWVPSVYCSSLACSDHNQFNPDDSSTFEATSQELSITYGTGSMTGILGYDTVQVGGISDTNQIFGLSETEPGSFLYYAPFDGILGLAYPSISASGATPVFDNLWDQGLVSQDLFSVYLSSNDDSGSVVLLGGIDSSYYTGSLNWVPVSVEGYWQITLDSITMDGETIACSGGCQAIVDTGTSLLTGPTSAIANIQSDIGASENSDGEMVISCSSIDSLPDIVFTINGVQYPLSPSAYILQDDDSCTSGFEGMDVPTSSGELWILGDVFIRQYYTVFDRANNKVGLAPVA

SMILES | Ki [nM]
CC(C)CC(=O)NC(C(=O)NC(CC(C)C)C(O)CC(=O)NC(C)C(=O)NC(C)C)C(C)C (stereo unspecified) | 20
COC(=O)C(Cc1ccccc1)NC(=O)C(C)NC(=O)CC(O)C(CC(C)C)NC(=O)C(NC(=O)CC(C)C)C(C)C (stereo unspecified) | 1.5
COC(=O)[C@H](C)NC(=O)C[C@H](O)[C@H](CC(C)C)NC(=O)[C@@H](NC(=O)[C@@H](NC(=O)CC(C)C)C(C)C)C(C)C (Isovaleryl-VV[Sta]A-OMe) | 3.5

The next lines start with the values.

Ki [nM] | SMILES
3 | CC(C)CCNC(=O)C(C)NC(=O)CC(O)C(CC(C)C)NC(=O)C(NC(=O)CC(C)C)C(C)C (stereo unspecified)
4.6 | CC(C)CCNC(=O)C(CC(C)C)NC(=O)CC(O)C(CC(C)C)NC(=O)C(NC(=O)CC(C)C)C(C)C (stereo unspecified)
1.1 | COC(=O)C(CC(C)C)NC(=O)C(C)NC(=O)CC(O)C(CC(C)C)NC(=O)C(NC(=O)CC(C)C)C(C)C (stereo unspecified)
30 | CC(C)CCNC(=O)C(C)NC(=O)CC(O)C(CC(C)C)NC(=O)C(C)NC(=O)CC(C)C (stereo unspecified)

Each compound was assayed against T1, Pepsin A (assay: Tested for time independent inhibition constant against porcine pepsin).
Procedure, shortened: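 Pepsin (porcine) cleavage of Phe-Gly-His-Phe(NO2)-Phe-Ala-Phe-OMe (Km 4.0 × 10^-5 M), monitored by spectrophotometer. Reactions started with enzyme, giving linear steady-state initial velocities. Inhibitors were usually in 1% methanol v/v, or 10% if poorly soluble. IC50 came from inhibited versus uninhibited velocity and was converted to Ki by the Cha equation, Ki = (IC50 − Et/2)(1 + S/Km)^-1.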

SMILES | Ki [nM]
COC(=O)C(C)NC(=O)CC(O)C(CC(C)C)NC(=O)C(NC(=O)CC(C)C)C(C)C (stereo unspecified) | 600
COC(=O)CNC(=O)C(C)NC(=O)CC(O)C(CC(C)C)NC(=O)C(NC(=O)CC(C)C)C(C)C (stereo unspecified) | 68
CCOC(=O)CC(O)C(CC(C)C)NC(=O)C(NC(=O)CC(C)C)C(C)C (stereo unspecified) | 800
CC(C)CCNC(=O)C(C)NC(=O)CC(O)C(CC(C)C)NC(=O)CNC(=O)CC(C)C (stereo unspecified) | 100
CC(C)CC(=O)NC(C(=O)NC(CC(C)C)C(O)CC(=O)NC(C)C)C(C)C (stereo unspecified) | 300
CNC(=O)C(C)NC(=O)CC(O)C(CC(C)C)NC(=O)C(NC(=O)CC(C)C)C(C)C (stereo unspecified) | 140
CCOC(=O)C[C@H](O)[C@H](CC(C)C)NC(=O)[C@@H](NC(=O)[C@@H](NC(=O)CC(C)C)C(C)C)C(C)C (Isovaleryl-Val-Val-[Sta]-OEt) | 10

Now from value to compound:

Ki [nM] | SMILES
56 | CC(C)CCNC(=O)CNC(=O)CC(O)C(CC(C)C)NC(=O)C(NC(=O)CC(C)C)C(C)C (stereo unspecified)
13 | CC(C)CCNC(=O)C(C)NC(=O)CC(O)C(CC(C)C)NC(=O)C(CC(C)C)NC(=O)CC(C)C (stereo unspecified)
